The source of these data is ChEMBL document CHEMBL1949650, “Design, synthesis, computational and biological evaluation of some new hydrazino derivatives of DHA and pyranopyrazoles” (2012).

Assay [1] relates to Rattus norvegicus. The assay can be described thus: Antiinflammatory activity in rat assessed as inhibition of carrageenan-induced paw oedema at 50 mg/kg after 1 hr by plethysmography relative to control. It counts as functional. The gist of the method:
(§1)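 0.1 ml of 1% carrageenan was injected subplantar into the right hind paw. Paw volume was measured plethysmographically immediately and at 1, 2, 3 and 4 h; oedema is the volume difference. Test compounds were dosed at 50 mg/kg b.w., with diclofenac sodium 50 mg/kg as reference. Percent inhibition was calculated against the saline control group. N = 5, mean ± SEM, ANOVA.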
For orientation: In the carrageenan paw model, swelling and tenderness develop within hours.

In assay [2] the test system is Rattus norvegicus. The assay is described as follows: Antiinflammatory activity in rat assessed as inhibition of carrageenan-induced paw oedema at 50 mg/kg after 3 hrs by plethysmography relative to control. The assay is classed as functional. In outline: as §1
The test system of assay [3] is Rattus norvegicus. The assay can be described thus: Antiinflammatory activity in rat assessed as inhibition of carrageenan-induced paw oedema at 50 mg/kg after 4 hrs by plethysmography relative to controlchallenge by plethysmography. It counts as functional. The gist of the method: as §1
Assay [4] relates to Rattus norvegicus. The assay can be described thus: Antiinflammatory activity in rat assessed as inhibition of carrageenan-induced paw oedema at 50 mg/kg after 2 hrs by plethysmography relative to control. It counts as functional. The gist of the method: as §1
The test system of assay [5] is Mus musculus. The assay can be described thus: Analgesic activity in Swiss albino mouse assessed as protection against acetic acid-induced wriths at 50 mg/kg, po administered 30 mins prior acetic acid challenge measured for 10 mins. The assay is classed as functional. The gist of the method:
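Adult Swiss albino mice (20-25 g) were used, with N = 5 per group. Wriths were counted for 10 min, starting 5 min after acetic acid injection, on day 1 as each mouse's control. Next day, 50 mg/kg was given orally 30 min before acetic acid. Diclofenac sodium was the standard. Protection = […] × 100 from group means. Analysis: mean ± SEM, one-way ANOVA, Tukey-Kramer.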

The test system of assay [6] is Mus musculus. The assay can be described thus: Analgesic activity in Swiss albino mouse assessed as inhibition of acetic acid-induced writhing at 50 mg/kg, po administered 30 mins prior acetic acid-induction measured after 2 hrs by tail immersion method. The assay is classed as functional, organism-based. Set-up: dose 50 mg/kg. (In writhing tests, fewer writhes than in controls are read as antinociception.)

Assay [7] has as its system Mus musculus. The assay is described as follows: Analgesic activity in Swiss albino mouse assessed as inhibition of acetic acid-induced writhing at 50 mg/kg, po administered 30 mins prior acetic acid-induction measured after 1 hr by tail immersion method. It counts as functional, organism-based. Also on record: dose 50 mg/kg.
Assay [8] relates to Mus musculus. The assay can be described thus: Analgesic activity in Swiss albino mouse assessed as inhibition of acetic acid-induced writhing at 50 mg/kg, po administered 30 mins prior acetic acid-induction measured after 1 to 2 hrs by tail immersion method. It counts as functional, organism-based. Also on record: dose 50 mg/kg.

The source made the active and inactive calls. The rule behind the calls is not given here.

Usually inhibition in vivo stands for the share of the control response that was lost under treatment. Turning to `Cc1cc2nn(-c3ccc(Cl)cc3)c(C)c2c(=O)o1`, the inhibition in vivo at 50 mg/kg came to 58.2% in assay [1]; 56.6% in assay [2]; 38.2% in assay [3]; 59.5% in assay [4]; 65.3% in assay [5].
For `O=C(O)Cc1ccccc1Nc1c(Cl)cccc1Cl` [DICLOFENAC SODIUM], in that order: 70.9%, 69.7%, 66.7%, 67.4% and 77.5%.
As to `COc1ccc(-n2nc3cc(C)oc(=O)c3c2C)cc1`, the inhibition in vivo at 50 mg/kg was found to be 64.6% in assay [1]; 57.6% in assay [2]; 42.2% in assay [3]; 53.9% in assay [4]; 75.9% in assay [5].
`CC(=O)c1c(NNc2ccc([N+](=O)[O-])cc2)cc(C)oc1=O`: the inhibition in vivo at 50 mg/kg in assay [1] was found to be 53.2%; in assay [2], 45.5%; in assay [3], 44.1%; in assay [4] it was 55%; in assay [5], 47.3%.
As for `CC(=O)c1c(NNc2ccc(Br)cc2)cc(C)oc1=O`, the inhibition in vivo at 50 mg/kg is 46.8% in assay [1]; 40.4% in assay [2]; 18.6% in assay [3]; 47.2% in assay [4]; 53.1% in assay [5].
With `CC(=O)c1c(NNc2nc(-c3ccccc3)cs2)cc(C)oc1=O`, the inhibition in vivo at 50 mg/kg in assay [1] was 51.9%; in assay [2], 45.5%; in assay [3], 23.5%; in assay [4], 48.3%; in assay [5] it was 51.4%. Also, the result in assay [6] was Active.
Consider `CC(=O)c1c(NNc2ccc(C)cc2)cc(C)oc1=O`, for which the inhibition in vivo at 50 mg/kg in assay [1] stood at 60.1%; in assay [2], 59.6%; in assay [3], 50%; in assay [4] it was 53.4%; in assay [5], 70.2%. Further, the result in assay [7] was Active.
Consider `COc1ccc(NNc2cc(C)oc(=O)c2C(C)=O)cc1`, for which the inhibition in vivo at 50 mg/kg in assay [1] was 50%; in assay [2], 44.4%; in assay [3] it was 24.5%; in assay [4] it was 49.4%; in assay [5], 59.2%.
For the compound `Cc1cc2nn(-c3ccccc3)c(C)c2c(=O)o1`, the inhibition in vivo at 50 mg/kg in assay [1] came out at 57%; in assay [2], 52.5%; in assay [3], 43.1%; in assay [4], 55%; in assay [5] it was 50.2%. Besides, the result in assay [7] and in assay [8] was Active.
As to `CC(=O)c1c(NNc2nc(C)cc(C)n2)cc(C)oc1=O`, the inhibition in vivo at 50 mg/kg stood at 59.5% in assay [1]; 55.6% in assay [2]; 42.2% in assay [3]; 61.8% in assay [4]; 64.9% in assay [5]. For the same compound, the outcome in assay [7] was Active.
In the case of `CC(=O)c1c(NNc2ccc(Cl)cc2)cc(C)oc1=O`, the inhibition in vivo at 50 mg/kg in assay [1] turned out to be 54.4%; in assay [2] it was 58.6%; in assay [3], 28.4%; in assay [4], 57.3%; in assay [5], 75.1%.
In the case of `CC(=O)c1c(NNc2nc3ccccc3s2)cc(C)oc1=O`, the inhibition in vivo at 50 mg/kg is 64.6% in assay [1]; 54.5% in assay [2]; 49% in assay [3]; 58.4% in assay [4]; 65.3% in assay [5]. Besides, the result in assay [7] and in assay [8] was Active.
In the case of `CC(=O)c1c(NNc2cc(C)c3ccccc3n2)cc(C)oc1=O`, the inhibition in vivo at 50 mg/kg turned out to be 51.9% in assay [1]; 55.6% in assay [2]; 51% in assay [3]; 55% in assay [4]; 75% in assay [5]. The result in assay [7], in assay [6] and in assay [8] was Active.
Regarding `CC(=O)c1c(NNc2ccccc2)cc(C)oc1=O`, the inhibition in vivo at 50 mg/kg is 59.5% in assay [1]; 55.6% in assay [2]; 52% in assay [3]; 57.3% in assay [4]; 49.8% in assay [5]. The result in assay [7] was Active.
For the compound `Cc1ccc(-n2nc3cc(C)oc(=O)c3c2C)cc1`, the inhibition in vivo at 50 mg/kg in assay [1] was found to be 63.3%; in assay [2], 54%; in assay [3], 41.7%; in assay [4], 58.4%; in assay [5], 69.4%. Further, the outcome in assay [6] was Active.
With `Cc1cc2nn(-c3ccc(Br)cc3)c(C)c2c(=O)o1`, the inhibition in vivo at 50 mg/kg in assay [1] was determined as 59.5%; in assay [2], 49.5%; in assay [3] it was 38.2%; in assay [4], 50.6%; in assay [5], 44.9%. The result in assay [8] was Active.
Regarding `Cc1cc2nn(-c3nc(-c4ccccc4)cs3)c(C)c2c(=O)o1`, the inhibition in vivo at 50 mg/kg in assay [1] was found to be 67.1%; in assay [2], 62.6%; in assay [3], 52.9%; in assay [4], 59.5%; in assay [5], 70.2%. In addition, the result in assay [8] was Active.
